Sampled rows, rich in hits. Any-hit rate of the full collection: about 2.8%.
HTRA1 inhibitor = inhibitors of human serine peptidase HTRA1; Q92743; recombinant HTRA1, FP-rhodamine activity-based probe, fluorescence polarization; inhibition, % at 5.96 µM; 340,000 tested, 0.5% active; AID 504803; in the data active = inhibition above about 36%;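 also: 0% = enzyme with DMSO and 100% = wells lacking enzyme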
PAFAH2 FP inh = inhibitors of human PAFAH2; Q99487; recombinant PAFAH2, FP-rhodamine activity probe, fluorescence polarization; inhibition, % at 3.39 µM; 340,000 tested, 0.99% active;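 active = inhibition above the mean over all tested compounds plus 3 SD, cut at about 30% in these data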;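 also: inhibitors block probe labeling of enzyme so polarization drops; 0% = enzyme with DMSO and 100% = wells lacking PAFAH2 protein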
pPAFAH inh = pPAFAH (human) enzyme inhibition; 330,000 tested, 1.5% active; recombinant pPAFAH, FP-rhodamine probe fluorescence polarization; inhibition, % at 3.39 µM; Q13093; AID 463082;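 active = inhibition above the mean inhibition across the screen plus 3 SD, cut at about 25% in these data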;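 also: inhibitors block binding of the rhodamine activity-based probe so polarization drops; 0% = enzyme with DMSO and 100% = wells lacking pPAFAH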
Target sequence (Q13093 whole entry, looked up): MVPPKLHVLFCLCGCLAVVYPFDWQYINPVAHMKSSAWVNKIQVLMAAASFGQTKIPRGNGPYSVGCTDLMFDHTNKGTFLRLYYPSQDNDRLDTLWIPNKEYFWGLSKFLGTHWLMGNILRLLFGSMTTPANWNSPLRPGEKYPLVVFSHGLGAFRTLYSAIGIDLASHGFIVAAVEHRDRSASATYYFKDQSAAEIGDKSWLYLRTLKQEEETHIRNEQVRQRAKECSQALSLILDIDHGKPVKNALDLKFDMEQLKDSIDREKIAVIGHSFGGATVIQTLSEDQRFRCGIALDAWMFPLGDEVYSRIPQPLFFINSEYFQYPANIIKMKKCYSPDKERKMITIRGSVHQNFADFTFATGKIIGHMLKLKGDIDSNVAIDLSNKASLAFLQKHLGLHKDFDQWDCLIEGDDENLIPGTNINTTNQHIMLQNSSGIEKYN
ABHD4 inh = inhibitors of mouse ABHD4. Q8VD66. 370,000 tested, 0.54% active. inhibition, % at 8.92 µM. purified mABHD4, FP-Rh probe fluorescence polarization. AID 720543;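 active = inhibition exceeding the mean over every tested compound plus 3 SD, cut at about 30% in these data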;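 also: 0% = plate median of compound wells and 100% = S159A mutant with DMSO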
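Test system: mouse ABHD4 enzyme, wild type. Reagent: FP-Rh fluorescent activity-based probe, added after compound pre-incubation. Timing: pre-incubation 45 min, probe exposure 60 min, at 25 °C. Technique: FP readout, ex 525 nm / em 598 nm. Benchmarks: high control S159A mutant with DMSO, low control median of compound wells.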
PAFAH1B3 inh = blocks human PAF acetylhydrolase 1B catalytic subunit 3; Q15102; recombinant PAFAH1B3, FP-rhodamine probe, fluorescence polarization; inhibition, % at 3.39 µM; 340,000 tested, 0.28% active; AID 492972;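 active = inhibition above the screen-wide average of all tested compounds plus 3 SD, cut at about 25% in these data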;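 also: 0% = enzyme with DMSO only and 100% = wells lacking PAFAH1B3 protein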
Target sequence (Q15102 whole entry, looked up): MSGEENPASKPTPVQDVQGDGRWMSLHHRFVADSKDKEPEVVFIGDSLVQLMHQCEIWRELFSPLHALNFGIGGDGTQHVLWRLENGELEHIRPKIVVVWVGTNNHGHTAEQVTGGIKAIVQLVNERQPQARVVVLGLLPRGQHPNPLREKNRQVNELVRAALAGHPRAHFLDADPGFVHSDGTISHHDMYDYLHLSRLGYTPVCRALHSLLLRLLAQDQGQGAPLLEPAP
PAFAH1B2 inh = PAFAH1B2 (human) inhibition; inhibition, % at 3.39 µM; AID 492953; P68402; 340,000 tested, 1.2% active; recombinant PAFAH1B2, FP-rhodamine activity probe, fluorescence polarization;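 active = inhibition above the mean of all tested compounds plus 3 SD, cut at about 24% in these data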;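 also: 0% = enzyme with DMSO and 100% = wells lacking PAFAH1B2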
The depositor's hits bear a star.

What do the screens show for `CN1CCN(S(=O)(=O)c2cccc(C(=O)Nc3cc(C(N)=O)cc(C(N)=O)c3)c2)CC1`?
HTRA1 inhibitor: 4; PAFAH2 FP inh: 3; pPAFAH inh: 3; ABHD4 inh: 0; PAFAH1B3 inh: 3; PAFAH1B2 inh: 25*

Results for COc1ccc2ccc3c(c2c1)N=CC1(O3)N(C)c2ccccc2C1(C)C (configuration not stated) ?
HTRA1 inhibitor: 28; PAFAH2 FP inh: 5; pPAFAH inh: 33*; PAFAH1B3 inh: 14; PAFAH1B2 inh: 1

What do the screens show for `O/N=C1/C2C3C(Br)C4C5CC(C1C53)C24` (configuration not stated)?
HTRA1 inhibitor: 7; PAFAH2 FP inh: 5; pPAFAH inh: 3; ABHD4 inh: 6; PAFAH1B3 inh: 10; PAFAH1B2 inh: 29*

How did COc1cc2[nH]c(=O)n(CCCCCC(=O)N3CCN(c4ccccc4)CC3)c(=O)c2cc1OC do in these assays?
HTRA1 inhibitor: 0; PAFAH2 FP inh: 2; pPAFAH inh: 27*; ABHD4 inh: 6; PAFAH1B3 inh: 3; PAFAH1B2 inh: 3

How did Cc1cccc(N2CCN(C(=O)c3cc4n(n3)C(C(F)(F)F)CC(c3ccco3)N4)CC2)c1C (configuration not stated) do in these assays?
HTRA1 inhibitor: -32; PAFAH2 FP inh: 7; pPAFAH inh: 34*; ABHD4 inh: -7; PAFAH1B3 inh: 4; PAFAH1B2 inh: 3

How did COc1ccc(S(=O)(=O)N2c3ccc(F)cc3CCC2C)cc1 (configuration not stated) do in these assays?
HTRA1 inhibitor: -7; PAFAH2 FP inh: -11; pPAFAH inh: 0; ABHD4 inh: 0; PAFAH1B3 inh: 11; PAFAH1B2 inh: 27*

How did N/C(=N\OC(=O)c1ccc([N+](=O)[O-])cc1)c1ccc(Br)cc1 do in these assays?
HTRA1 inhibitor: 0; PAFAH2 FP inh: -6; pPAFAH inh: 4; ABHD4 inh: -2; PAFAH1B3 inh: 5; PAFAH1B2 inh: 7

What do the screens show for `Nc1ncnc2c1nc(Sc1ccc(Cl)cc1)n2[C@@H]1O[C@@H]2COP(=O)(O)O[C@H]2[C@H]1O`?
HTRA1 inhibitor: 0; PAFAH2 FP inh: -4; pPAFAH inh: 2; ABHD4 inh: -5; PAFAH1B3 inh: 4; PAFAH1B2 inh: 26*

Results for Nc1nnc(SCC(=O)NCCOc2ccccc2)s1 ?
HTRA1 inhibitor: 2; PAFAH2 FP inh: 3; pPAFAH inh: -4; ABHD4 inh: -11; PAFAH1B3 inh: 6; PAFAH1B2 inh: 4

How did COC(=O)C1CN(CC(C)C)CCS(=O)(=O)N1Cc1ccc(C(F)(F)F)cc1 (configuration not stated) do in these assays?
ABHD4 inh: -9

What do the screens show for `CC(C)(C)OC(=O)NCCCC1=CC2=CC(=O)C(C)(O)C(=O)C2=CO1` (configuration not stated)?
pPAFAH inh: 32*

How did O=C(CCNS(=O)(=O)c1ccccc1)OCC(=O)c1ccc(F)cc1 do in these assays?
HTRA1 inhibitor: 1; PAFAH2 FP inh: 8; pPAFAH inh: 34*; ABHD4 inh: 0; PAFAH1B3 inh: -3; PAFAH1B2 inh: 7

How did Cc1ccc(S(=O)(=O)Nc2nc(C)c(C(=O)NNS(=O)(=O)c3ccccc3)s2)cc1 do in these assays?
HTRA1 inhibitor: 9; PAFAH2 FP inh: 12; pPAFAH inh: 7; ABHD4 inh: 11; PAFAH1B3 inh: 9; PAFAH1B2 inh: 29*

What do the screens show for `O=S(=O)(Nc1ccc(S(=O)(=O)Nc2cccc3ccccc23)cc1)c1ccccc1`?
HTRA1 inhibitor: -23; PAFAH2 FP inh: 8; pPAFAH inh: 33*; ABHD4 inh: -13; PAFAH1B3 inh: -1; PAFAH1B2 inh: 30*

What do the screens show for `COc1ccc2c(ccc[n+]2CC(=O)c2ccccc2)c1`?
HTRA1 inhibitor: 7; PAFAH2 FP inh: -2; ABHD4 inh: 4; PAFAH1B3 inh: -4; PAFAH1B2 inh: -7

Results for CCCCNC(=O)C[C@@H]1C(=O)N2CCCC3=C2[C@@]1(C(=O)OCC)CCC3 ?
ABHD4 inh: -1

Results for CC(C)(C)N(Cc1cn(Cc2ccccc2)nn1)S(=O)(=O)c1ccccc1Br ?
ABHD4 inh: -12

Results for COc1ccc(C2CC(=O)C(c3cccc(Cl)c3)=CN2Cc2ccccc2)cc1 (configuration not stated) ?
ABHD4 inh: -18

Results for CN(C)c1ccc(N=Cc2ccco2)cc1 ?
HTRA1 inhibitor: 55*; PAFAH2 FP inh: 2; pPAFAH inh: 28*; PAFAH1B3 inh: 6; PAFAH1B2 inh: 7

What do the screens show for `CCOc1ccc(-n2c(SCC(=O)Nc3ccccc3-c3ccccc3)nnc2-c2ccccc2)cc1`?
ABHD4 inh: -13

How did Cc1cccc(C)c1NC(=S)NCCSc1ccc(Cl)cc1 do in these assays?
HTRA1 inhibitor: -24; PAFAH2 FP inh: 11; pPAFAH inh: 1; ABHD4 inh: -4; PAFAH1B3 inh: -5; PAFAH1B2 inh: 25*

Results for O=C1c2cccnc2C(Nc2ccc(Cl)cc2)N1Cc1cccs1 (configuration not stated) ?
HTRA1 inhibitor: -3; PAFAH2 FP inh: -4; pPAFAH inh: 2; ABHD4 inh: 2; PAFAH1B3 inh: -1; PAFAH1B2 inh: 2

What do the screens show for `Cc1nc2ccc(NC(=O)c3cc(Cl)ccc3F)cc2c(=O)[nH]1`?
ABHD4 inh: -7

What do the screens show for `CCCCC(=O)NC(c1ccc(OC)cc1)c1ccc2cccnc2c1O` (configuration not stated)?
HTRA1 inhibitor: 18; ABHD4 inh: 4

Results for Cn1c(NCCO)nc2c1c(=O)n(Cc1cccc(Cl)c1)c(=O)n2C ?
HTRA1 inhibitor: 4; PAFAH2 FP inh: 3; pPAFAH inh: 1; ABHD4 inh: 5; PAFAH1B3 inh: 4; PAFAH1B2 inh: 10

Results for COC(=O)c1ccc(NN=Nc2ccc(C)cc2)cc1 ?
HTRA1 inhibitor: 4; PAFAH2 FP inh: -1; pPAFAH inh: 3; ABHD4 inh: -5; PAFAH1B3 inh: 2; PAFAH1B2 inh: 4

Results for CCN(C)c1cc2c(c3c1ccn3C)C1CCC2C1 (configuration not stated) ?
ABHD4 inh: -2

Results for C=CC[C@]1(O)C(=O)N(c2ccccc2)c2ccccc21 ?
ABHD4 inh: -3

Results for Cc1ccc(OCCC(=O)OCC(=O)NC2CCCC(C)C2C)cc1 (configuration not stated) ?
HTRA1 inhibitor: -4; PAFAH2 FP inh: -3; pPAFAH inh: 22; ABHD4 inh: 5; PAFAH1B3 inh: 5; PAFAH1B2 inh: 34*

What do the screens show for `CSc1ccccc1NC(=O)COC(=O)c1ccc(-n2nc(C)cc2C)cc1`?
HTRA1 inhibitor: -12; PAFAH2 FP inh: 59*; pPAFAH inh: 25*; ABHD4 inh: -7; PAFAH1B3 inh: 7; PAFAH1B2 inh: 5
